Measurements reported in PMC3207261 (European journal of nuclear medicine and molecular imaging, 2010).
Several values for one entry are separate records, joined by “and”; a condition that tells them apart may be missing. Identical values can stand only once. Entries after “also recorded” stand apart in the source; their conditions may differ. Like-named read-outs stand apart in the source and are kept apart here. Marks after values point to notes of the source that are not given here.

Columns and labels:
[1] = cited from earlier work
[2] = Radiation dose of other ^18F-labeled radioligands; format: in vivo; details: approximate effective dose calculated from the reported doses of individual organs
[3] = Whole-body PET biodistribution after intravenous injection of ^18F-SP203; format: in vivo, humans
Outline: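 Seven healthy volunteers (3 female, 4 male) received 141±41 MBq i.v. 2-D dynamic whole-body PET covered seven 15-cm bed positions (head to upper thigh) in 16 frames (15 s–4 min), 300 min total, including three 30-min rest periods. OSEM reconstruction with attenuation and scatter correction. Regions were drawn per coronal slice (high-uptake organs) or on summed slices (low-uptake). Uptake was expressed as % injected activity, mean±SD.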

[4] = Residence times of source organs from whole-body imaging; format: in vivo, humans; details: mean±SD
Outline: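 Residence time = area under each organ's time–activity curve (fraction of injected activity). Decay correction was removed and recovery correction applied (first-frame body activity vs dose-calibrator value). Area was trapezoidal to end of imaging, then physical decay only to infinity. Right-lung activity was scaled by the lung mass ratio 1:1.87. Organs spanning beds used the timing of their main bed position.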

[5] = Radiation absorbed doses by Medical Internal Radiation Dose scheme; format: in vivo, humans
Outline: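 Mean residence times of seven subjects were entered for a 70-kg adult male model. Red marrow residence came from the lumbar vertebrae, with all vertebral activity assigned to marrow, × 100/11.7. […] Bladder used the dynamic model with a 2.4-h voiding interval. Maximal injectable activity was derived from dose per MBq against the annual dose limits.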

[6] = format: in vivo, humans
[7] = test system: glutathione S-transferase; details: both in vitro and in vivo, via glutathione S-transferase, ref [16]; cited from earlier work
mGluR5 = details: late time points; ref [3]; cited from earlier work
[8] = ref Communication from R.M. Kessler

## N[C@@H](Cc1cc(O)c(O)cc1[18F])C(=O)O [^18F-FDOPA]
[1]; ref [24]
  Dose to red marrow: 10.5 μSv/MBq
  Effective dose: 19.9 μSv/MBq

## COC(=O)[C@H]1[C@@H](c2ccc(Cl)cc2)C[C@@H]2CC[C@H]1N2CC[18F] [^18F-FECNT]
[1]; ref [21]
  Dose to red marrow: 16.1 μSv/MBq
  Effective dose: 15.8 μSv/MBq

## COC(=O)[C@H]1[C@@H](c2ccc(I)cc2)C[C@@H]2CC[C@H]1N2CCC[18F] [^18F-FPCIT]
[2]; ref [25]
  Effective dose: ~8.6^a μSv/MBq
[1]; ref [25]
  Dose to red marrow: 5.1 μSv/MBq

## C=CCN1CCC[C@H]1CNC(=O)c1cc(CCC[18F])cc(OC)c1OC [^18F-Fallypride]
[1]; [8]
  Dose to red marrow: 19.5 μSv/MBq
  Effective dose: 21.1 μSv/MBq

## Fc1ncccc1OC[C@@H]1CCN1 [^18F-Fluoro-A-85380]
[1]; ref [23]
  Dose to red marrow: 14.1 μSv/MBq
  Effective dose: 23.7 μSv/MBq

## C[C@]12CCC(=O)C[C@@H]1CC[C@@H]1[C@@H]2CC[C@]2(C)[C@@H](O)[C@@H]([18F])C[C@@H]12 [^18F-Fluorodihydrotestosterone]
[2]; ref [20]
  Effective dose: ~12.5^a μSv/MBq
[1]; ref [20]
  Dose to red marrow: 18.7 μSv/MBq

## Cc1cn([C@H]2C[C@H]([18F])[C@@H](CO)O2)c(=O)[nH]c1=O [^18F-Fluorothymidine]
[2]; ref [19]
  Effective dose: ~15.5^a μSv/MBq
[1]; ref [19]
  Dose to red marrow: 24.0 μSv/MBq

## CNc1ccc(-c2nc3ccc(O)cc3s2)cc1[18F] [^18F-GE067]
[1]; ref [22]
  Dose to red marrow: 15.3 μSv/MBq
  Effective dose: 33.8 μSv/MBq

## N#Cc1cc(F)cc(C#Cc2csc(C[18F])n2)c1 [^18F-SP203, 3-fluoro-5-(2-(2-^18F-(fluoromethyl)-thiazol-4-yl)ethynyl)benzonitrile]
[3]; after injection
  Time of peak uptake in brain, kidneys, lungs, heart and spleen: ≤ 8 min
[3]; bone structures with vs without red marrow
  Distribution of radioactivity in the skeleton: most of the radioactivity was in bone structures that contain red marrow and not in those without red marrow; also recorded: the majority of activity in the human skeleton was in the red marrow rather than in bone itself; also recorded: most of the radioactivity was in bone structures that contain red marrow and not in bones without red marrow
[3]; brain, seven healthy humans, i.v.
  Peak uptake in brain: 11 % of injected activity
[3]; gallbladder
  Radioactivity accumulated in gallbladder (asymptote / maximum): 0.9 % of injected activity
  Time to reach asymptote / maximum in gallbladder: ≤ 100 min
[3]; heart
  Peak uptake in heart: 3.4 % of injected activity
[3]; judged from distribution of radioactivity in bone structures with various proportions of bone and red marrow
  Defluorination in humans: undergoes little defluorination
[3]; liver, seven healthy humans, i.v.
  Peak uptake in liver: 12.8±3.4 % of injected activity
[3]; lungs
  Peak uptake in lungs: 4.7 % of injected activity and 4.7±1.5 % of injected activity
[3]; red marrow
  Radioactivity accumulated in red marrow (asymptote): 14 % of injected activity
  Time to reach asymptote in red marrow: ≤ 100 min
[4]; brain, seven subjects
  Residence time, brain: 0.192 h and 0.192 ± 0.048 h
[4]; gallbladder, seven subjects
  Residence time, gallbladder: 0.018 h and 0.018 ± 0.009 h
[4]; heart, seven subjects
  Residence time, heart: 0.024 h and 0.024 ± 0.008 h
[4]; kidney, seven subjects
  Residence time, kidney: 0.037 ± 0.004 h
[4]; liver, seven subjects
  Residence time, liver: 0.091 h and 0.091 ± 0.015 h
[4]; lungs, seven subjects
  Residence time, lungs: 0.065 h and 0.065 ± 0.017 h
[4]; red marrow (from lumbar vertebrae x 100/11.7)
  Residence time, red marrow: 0.307 h and 0.307 ± 0.063 h
[4]; remainder of body
  Residence time, remainder of body: 1.585 ± 0.147 h
[4]; spleen, seven subjects
  Residence time, spleen: 0.014 h and 0.014 ± 0.004 h
[5]; Europe, effective dose limit 10 mSv per year
  Maximal injectable activity per year: no more than 562 MBq
[5]
  Radiation dose, brain: 127.0 mrem/mCi
[5]; standard reference man
  Radiation dose, brain: 34.5 μSv/MBq
[6]; 141±41 MBq (1.9±1.0 nmol SP203) i.v., subject reports, ECG, blood pressure, pulse rate, respiration rate
  Pharmacological effects during the 5-h scan: no pharmacological effects
[6]; acquired 7 to 24 h after radioligand injection
  Effects in blood and urine tests: no effects were noted
[7]
  Defluorination in rat brain: defluorinated
mGluR5
  Radioactivity in the skull in human brain imaging: moderate uptake of radioactivity in the skull; also recorded: moderate amount of radioactivity accumulation in the skull

## FC(F)(F)c1nnnn1-c1ccc(OC[18F])c(CN[C@H]2CCCN[C@H]2c2ccccc2)c1 [^18F-SPARQ]
[1]; ref [7]
  Dose to red marrow: 15.8 μSv/MBq
  Effective dose: 29.3 μSv/MBq
